In PMC2818319 (Bioorganic & medicinal chemistry letters, 2009):

What was measured:
integrin CD11b/CD18 = integrin CD11b/CD18 (Homo sapiens, UniProt P11215); assay: adhesion of K562 CD11b/CD18 cells to immobilized Fibrinogen; format: cell-based; conditions: for EC50: read-out: EC50 (Effective Concentration for 50% increase in cell adhesion), K562 CD11b/CD18 cells, ligand Fg, NB=No increase in binding of K562 CD11b/CD18 cells to ligand Fg
Method in brief: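 K562 cells stably transfected with wild-type integrin CD11b/CD18. Adhesion to immobilized ligand is measured in the presence of test compound. Secondary validation used two ligands, Fg and iC3b. For the analogue series, EC50 (μM) was derived from the increase in adhesion to Fg; absence of any increase was reported as no binding.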

integrin CD11a/CD18 = integrin CD11a/CD18 (Homo sapiens, UniProt P20701); assay: adhesion of K562 CD11a/CD18 cells to immobilized ICAM-1; format: cell-based; conditions: for selectivity for integrin CD11b/CD18 over CD11a/CD18: K562 CD11b/CD18 vs K562 CD11a/CD18 cell adhesion
Method in brief: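 K562 cells stably transfected with wild-type integrin CD11a/CD18. Test compound obtained as pure powder and assessed for its ability to increase adhesion of these cells to immobilized ICAM-1. This is compared with adhesion of K562 CD11b/CD18 cells to judge selectivity.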

[1] = target: recombinant αA-domain of CD11b/CD18 (Homo sapiens, UniProt P11215); assay: binding of purified recombinant αA-domain to immobilized Fg; conditions: in words

**Q.** With `CCOC(=O)CN1C(=O)S/C(=C\c2ccc(-c3ccc(C(=O)O)cc3C)o2)C1=O` [compound 11] as the compound, how does the EC50 (integrin CD11b/CD18) read?
**A.** > 50 µM

**Q.** How did the EC50 (integrin CD11b/CD18) turn out when `COC(=O)CN1C(=O)S/C(=C\c2ccc(Sc3ccccc3)o2)C1=O` [compound 5] was run?
**A.** > 50 µM

**Q.** For `COC(=O)C(C)N1C(=O)S/C(=C\c2ccc(-c3ccc(Cl)cc3Cl)o2)C1=O` (stereo not shown) [compound 13], which “agonist activity in words” value (integrin CD11b/CD18; K562 CD11b/CD18 cell adhesion) is on record?
**A.** inactive

**Q.** What about the EC50 (integrin CD11b/CD18) of the same compound?
**A.** > 50 µM

**Q.** Which EC50 (integrin CD11b/CD18) does the source give for `NS(=O)(=O)c1ccc(N2C(=O)S/C(=C\c3ccc(Cc4ccccc4)o3)C2=O)cc1` [compound 22] here?
**A.** > 50 µM

**Q.** How did the EC50 (integrin CD11b/CD18) turn out when `COC(=O)CN1C(=O)S/C(=C\c2ccc(-c3ccc(C(=O)O)cc3)o2)C1=O` [compound 12] was run?
**A.** > 50 µM

**Q.** With `CCOC(=O)CN1C(=O)S/C(=C\c2ccc(-c3ccc(Cl)cc3Cl)o2)C1=O` [compound 2] as the compound, how does the “selectivity for integrin CD11b/CD18 over CD11a/CD18” value (integrin CD11a/CD18) read?
**A.** two-fold higher selectivity

**Q.** And the “level of K562 CD11b/CD18 cell-adhesion in secondary assays” value (integrin CD11b/CD18; ligands Fg and iC3b)?
**A.** high levels

**Q.** How did the “selectivity for integrin CD11b/CD18 over CD11a/CD18” value (integrin CD11a/CD18) turn out when `CCOC(=O)CN1C(=O)S/C(=C\c2ccc(-c3ccccc3)o2)C1=O` [compound 6] was run?
**A.** high selectivity

**Q.** And the “increase of K562 CD11a/CD18 cell adhesion to ICAM-1” value (integrin CD11a/CD18; in words)?
**A.** no appreciable binding

**Q.** What about the “ligand efficiency (BEI)” value (integrin CD11b/CD18) of the same compound?
**A.** 14

**Q.** And the “binding of αA-domain to immobilized Fg” value [1]?
**A.** increasing its binding to immobilized Fg

**Q.** `CCOC(=O)CN1C(=O)S/C(=C\c2ccc(N3CCOCC3)o2)C1=O` [compound 3] was tested. Which EC50 (integrin CD11b/CD18) did it give?
**A.** > 50 µM
